Assay results as given in article PMC7113734 (Antiviral Research, 2016).
Like-named read-outs stand apart in the source and are kept apart here.

Legend:
wild type HIV-1 RT = wild type HIV-1 RT (Human immunodeficiency virus type 1 group M subtype B, UniProt P04585); assay: Biochemical RT inhibition assay
tacaribe virus = assay: microbe, parasite or virus in culture; type: cell-based; details: Mammarenavirus tacaribeense
HIV-1 integrase = HIV-1 integrase (Human immunodeficiency virus type 1 group M subtype B, UniProt P04585); assay: HIV-1 integrase inhibition assay; type: biochemical
hERG = hERG (Homo sapiens, UniProt Q12809); assay: Standard hERG test for cardiotoxicity
hERG, sequence (Q12809 whole entry): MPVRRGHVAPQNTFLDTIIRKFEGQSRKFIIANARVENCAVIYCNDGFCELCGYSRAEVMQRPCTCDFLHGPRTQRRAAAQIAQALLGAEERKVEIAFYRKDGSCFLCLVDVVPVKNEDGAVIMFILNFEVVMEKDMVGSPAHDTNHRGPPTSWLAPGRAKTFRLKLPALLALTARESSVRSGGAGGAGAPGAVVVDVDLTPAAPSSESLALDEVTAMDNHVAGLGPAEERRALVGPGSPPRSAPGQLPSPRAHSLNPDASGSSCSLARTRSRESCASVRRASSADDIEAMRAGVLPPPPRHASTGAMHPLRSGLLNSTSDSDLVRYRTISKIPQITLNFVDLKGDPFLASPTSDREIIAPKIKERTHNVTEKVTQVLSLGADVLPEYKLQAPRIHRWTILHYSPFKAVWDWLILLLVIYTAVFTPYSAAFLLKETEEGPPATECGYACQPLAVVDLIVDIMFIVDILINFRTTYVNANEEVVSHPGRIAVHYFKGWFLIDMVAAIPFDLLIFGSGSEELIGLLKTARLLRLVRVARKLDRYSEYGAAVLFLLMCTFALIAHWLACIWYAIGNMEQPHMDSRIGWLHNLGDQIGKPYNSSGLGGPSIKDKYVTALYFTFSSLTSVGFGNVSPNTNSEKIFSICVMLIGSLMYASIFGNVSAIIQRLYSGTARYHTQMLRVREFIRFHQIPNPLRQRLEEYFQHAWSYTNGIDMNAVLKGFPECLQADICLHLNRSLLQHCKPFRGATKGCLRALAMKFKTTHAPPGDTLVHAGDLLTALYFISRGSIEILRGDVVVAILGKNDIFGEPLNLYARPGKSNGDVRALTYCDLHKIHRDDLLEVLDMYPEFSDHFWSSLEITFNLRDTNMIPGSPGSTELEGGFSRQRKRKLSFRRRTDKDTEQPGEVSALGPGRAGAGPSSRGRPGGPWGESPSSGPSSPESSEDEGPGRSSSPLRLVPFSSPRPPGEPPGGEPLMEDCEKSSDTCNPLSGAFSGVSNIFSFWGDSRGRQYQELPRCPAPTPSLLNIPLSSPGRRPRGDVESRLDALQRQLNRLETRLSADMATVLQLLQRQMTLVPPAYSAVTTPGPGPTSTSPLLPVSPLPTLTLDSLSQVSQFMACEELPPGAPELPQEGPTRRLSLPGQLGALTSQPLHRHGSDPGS

HIV-1IIIB [1] = assay: Antiviral activity with added serum proteins in CEM-SS cells; type: cell-based
HIV-1 protease = HIV-1 protease (Human immunodeficiency virus type 1 group M subtype B, UniProt P04585); assay: HIV-1 protease inhibition assay; type: biochemical
[2] = test system: HL2/3 cells expressing HIV-1 gp120 and gp41 fusing with HeLa-CD4-LTR-β-gal cells; assay: Fusion inhibition assay; type: cell-based; details: Human immunodeficiency virus 1, HL2/3, read-out: Fusion inhibition EC50 ± SD
Procedure, shortened: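 HeLa-CD4-LTR-β-Gal cells incubated with test compound for 1 h at 37°C/5% CO2, then co-cultured 48 h with HL2/3 cells. Cells lysed and β-galactosidase expression measured by chemiluminescent Gal-Screen.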

cytochrome P450 enzymes = assay: Inhibition of cytochrome P450 enzymes; type: in vitro ADME
HIVIIIB = assay: Cell-to-cell virus transmission assay in CEM-SS cells; type: cell-based, HIV-1
rift valley fever virus = assay: microbe, parasite or virus in culture; type: cell-based
HIV strain 92US727 = assay: Cell-to-cell virus transmission assay in fresh human PBMCs; type: cell-based, HIV-1
Procedure, shortened: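 HIV-infected fresh human PBMCs treated 3 days with six concentrations of test compound. Passaged every 3 days for three passages at fixed compound concentration; 80% of culture volume replaced with fresh compound-containing medium and uninfected cells. Cell-free supernatants collected on sub-culture days for RT activity and extracellular p24 antigen. TCID50 per passage by endpoint dilution.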

MT-4 cells = assay: Toxicity to MT-4 cells; type: cell-based; details: all assays
[3] = test system: drug resistant clinical HIV isolates; assay: Antiviral activity against drug-resistant HIV-1 in PBMCs; type: cell-based; details: Human immunodeficiency virus 1, PBMC
Pharmacokinetics in rats = type: in vivo; details: male, Sprague-Dawley, rat, plasma, po, 1000 mg/kg
Procedure, shortened: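 Male Sprague-Dawley rats, n = 3 per route. Prodrug given as IV bolus (50 mg/kg, 12.5 mg/mL in 5% DMSO/50% PEG300 in saline) or PO (1000 mg/kg, […] in 2% CMC suspension). Blood sampled over 24 h into sodium fluoride plus citric acid, kept on wet ice <10 min, then centrifuged at 4 °C. Plasma stored at −80 °C; prodrug and active metabolite quantified by UPLC-MS/MS (prodrug LLOQ 0.10 ng/mL).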

[4] = test system: clinical HIV-1 subtype B virus 92US723; assay: Antiviral activity with added serum proteins in fresh human PBMCs; type: cell-based; details: 50% human serum, AAGP or HSA vs medium only
HIV-1IIIB [5] = assay: Drug-resistant virus selection by serial dose escalation; type: cell-based; details: fourteen passages, CEM-SS cells
[6] = test system: HIV attachment to HeLa-CD4-LTR-β-gal cells; assay: Attachment inhibition assay; type: cell-based, HIV-1; details: Human immunodeficiency virus 1, read-out: Attachment inhibition EC50 ± SD
[7] = test system: drug-resistant HIV-1 strains; assay: Antiviral activity against drug-resistant HIV-1 strains in MT-4; type: cell-based; details: MT-4
[8] = test system: IIIB strain of HIV-1 in CEM-SS cells; assay: Combination drug interaction evaluation; type: cell-based
Procedure, shortened: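 CEM-SS cells infected with HIV-1 IIIB; inhibition of cytopathic effect measured for the test compound in two-drug combinations with known anti-HIV agents. Efficacy and toxicity analysed by Prichard–Shipman MacSynergy II. Expected additive inhibition computed from each agent's single-agent dose–response; inhibition above expected at each concentration calculated at 95%, 99% and 99.9% confidence. −99 to −51 μM2% scored antagonistic; <−100 highly antagonistic.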

in vitro = details: human, CC50 (cytotoxic concentration), fresh human PBMCs

With NC(=O)CCNC(=O)c1ccccc1S [MDH-1-38, N-(3-amino-3-oxopropyl)-2-mercaptobenzamide] the EC50 (wild type HIV-1 RT) was greater than 100 µM, the EC50 (tacaribe virus) was roughly 20 µM and the EC50 (HIV-1 integrase) was greater than 100 µM. The “hERG test for cardiotoxicity” value (hERG) was “negative”, the “fold decrease in potency” value (HIV-1IIIB [1]; in the presence of 50% human AB serum) was roughly 4.5 fold and the “fold decrease in potency” value (HIV-1IIIB [1]; in the presence of HSA (10 mg/mL)) was 4.5 fold. For the same compound, the EC50 (HIV-1 protease) was greater than 100 µM, the EC50 [2] was 83.3 ± 26.4 µM and the “inhibition of cytochrome P450 enzymes” value (cytochrome P450 enzymes) was “neither NS1040 nor MDH-1-38 had significant inhibitory activity”. The RT (HIVIIIB; Passage 1, 2 μM) was 22 cpm, the TCID50/mL (HIVIIIB; Passage 1, 2 μM) was 0 TCID50/mL and the p24 (HIVIIIB; Passage 1, 2 μM) was 619 pg/mL. The RT (HIVIIIB; Passage 2, 2 μM) was 185 cpm, the TCID50/mL (HIVIIIB; Passage 2, 2 μM) was 2.46 × 10^5 TCID50/mL and the p24 (HIVIIIB; Passage 2, 2 μM) was 28,255 pg/mL. For the same compound, the RT (HIVIIIB; Passage 3, 2 μM) was 2820 cpm, the TCID50/mL (HIVIIIB; Passage 3, 2 μM) was 2.41 × 10^4 TCID50/mL and the p24 (HIVIIIB; Passage 3, 2 μM) was 394,996 pg/mL. The EC50 (rift valley fever virus) was roughly 20 µM, the RT (HIV strain 92US727; Passage 1, 3.25 μM) was 216 cpm and the TCID50/mL (HIV strain 92US727; Passage 1, 3.25 μM) was 3.75 × 10^2 TCID50/mL. For the same compound, the p24 (HIV strain 92US727; Passage 1, 3.25 μM) was 816 pg/mL, the RT (HIV strain 92US727; Passage 2, 3.25 μM) was 730 cpm and the TCID50/mL (HIV strain 92US727; Passage 2, 3.25 μM) was 4.90 × 10^3 TCID50/mL. For the same compound, the p24 (HIV strain 92US727; Passage 2, 3.25 μM) was 2642 pg/mL, the RT (HIV strain 92US727; Passage 3, 3.25 μM) was 11,080 cpm and the TCID50/mL (HIV strain 92US727; Passage 3, 3.25 μM) was 2.17 × 10^4 TCID50/mL. The p24 (HIV strain 92US727; Passage 3, 3.25 μM) was 55,429 pg/mL, the “non-toxic up to high test concentration” value (MT-4 cells) was greater than 100 µM and the EC50 ([3]; read-out: PBMC/HIV-1 EC50 ± SD, Multi-drug resistant AD. MDR) was 10.6 ± 6.95 µM. For the same compound, the EC50 ([3]; read-out: PBMC/HIV-1 EC50 ± SD, Multi-drug resistant MDR769) was 3.5 ± 1.45 µM, the EC50 ([3]; read-out: PBMC/HIV-1 EC50 ± SD, NNRTI-resistant A17R) was 11.4 ± 8.47 µM and the EC50 ([3]; read-out: PBMC/HIV-1 EC50 ± SD, NNRTI-resistant N119) was 2.58 ± 2.52 µM. The EC50 ([3]; read-out: PBMC/HIV-1 EC50 ± SD, PI-resistant 144-44) was 9.78 ± 8.23 µM, the EC50 ([3]; read-out: PBMC/HIV-1 EC50 ± SD, PI-resistant 1002-60) was 2.04 ± 1.03 µM and the EC50 ([3]; read-out: PBMC/HIV-1 EC50 ± SD, PI-resistant 1022-48) was 0.98 ± 0.64 µM. It also gave an EC50 ([3]; read-out: PBMC/HIV-1 EC50 ± SD, PI-resistant 1026-60) of 2.67 ± 0.4 µM, an EC50 ([3]; read-out: PBMC/HIV-1 EC50 ± SD, PI-resistant 1064-52) of 3.06 ± 0.28 µM and an EC50 ([3]; read-out: PBMC/HIV-1 EC50 ± SD, Wild Type 92US727) of 3.32 ± 1.95 µM. The bioavailability (Pharmacokinetics in rats) was 64%, the “change in antiviral activity with serum protein additives” value [4] was “no significant change in antiviral activity” and the “selection of resistant virus” value (HIV-1IIIB [5]) was “did not result in resistance”. The EC50 [6] was 44.4 ± 7.21 µM, the EC50 ([7]; Human immunodeficiency virus 1, read-out: Mean EC50 ± SD, AZT- and NNRTI-resistant, RT 4xAZT/L100I) was 3.59 ± 1.25 µM and the EC50 ([7]; Human immunodeficiency virus 1, read-out: Mean EC50 ± SD, AZT- and NNRTI-resistant, RT 4xAZT/Y181C) was 4.87 ± 0.22 µM. It also gave an EC50 ([7]; Human immunodeficiency virus 1, read-out: Mean EC50 ± SD, AZT-resistant, RT 4xAZT (D67N/K70R/T215Y/K219Q)) of 3.31 ± 2.2 µM, an EC50 ([7]; Human immunodeficiency virus 1, read-out: Mean EC50 ± SD, Atazanavir-resistant, PR I50L) of 0.82 ± 0.37 µM and an EC50 ([7]; Human immunodeficiency virus 1, read-out: Mean EC50 ± SD, Didanosine-resistant, RT L74V) of 3.93 ± 2.33 µM. The EC50 ([7]; Human immunodeficiency virus 1, read-out: Mean EC50 ± SD, Enfuviritide-resistant, Env V38A/N126K) was 7.09 ± 0.03 µM, the EC50 ([7]; Human immunodeficiency virus 1, read-out: Mean EC50 ± SD, Indinavir-, Ritonavir-resistant, PR I84V) was 2.54 ± 0.93 µM and the EC50 ([7]; Human immunodeficiency virus 1, read-out: Mean EC50 ± SD, Indinavir-, Ritonavir-resistant, PR V82A) was 10.3 ± 5.34 µM. For the same compound, the EC50 ([7]; Human immunodeficiency virus 1, read-out: Mean EC50 ± SD, Indinavir-, Ritonavir-resistant, PR V82F/I84V) was 4.1 ± 0.47 µM, the EC50 ([7]; Human immunodeficiency virus 1, read-out: Mean EC50 ± SD, Lamivudine-resistant, RT M184V) was 2.7 ± 1.52 µM and the EC50 ([7]; Human immunodeficiency virus 1, read-out: Mean EC50 ± SD, NNRTI-resistant, RT K103N/Y181C) was 8.03 ± 1.45 µM. For the same compound, the EC50 ([7]; Human immunodeficiency virus 1, read-out: Mean EC50 ± SD, NNRTI-resistant, RT K103N) was 3.97 ± 1.31 µM, the EC50 ([7]; Human immunodeficiency virus 1, read-out: Mean EC50 ± SD, NNRTI-resistant, RT L100I) was 1.22 ± 0.01 µM and the EC50 ([7]; Human immunodeficiency virus 1, read-out: Mean EC50 ± SD, NNRTI-resistant, RT V106A) was 2.74 ± 2.17 µM. The EC50 ([7]; Human immunodeficiency virus 1, read-out: Mean EC50 ± SD, NNRTI-resistant, RT V108I) was 3.84 ± 1.6 µM, the EC50 ([7]; Human immunodeficiency virus 1, read-out: Mean EC50 ± SD, NNRTI-resistant, RT V179D) was 3.57 ± 1.81 µM and the EC50 ([7]; Human immunodeficiency virus 1, read-out: Mean EC50 ± SD, NNRTI-resistant, RT Y181C) was 3.99 ± 1.59 µM. It also gave an EC50 ([7]; Human immunodeficiency virus 1, read-out: Mean EC50 ± SD, NNRTI-resistant, RT Y188C) of 3.37 ± 2.15 µM, an EC50 ([7]; Human immunodeficiency virus 1, read-out: Mean EC50 ± SD, Raltegravir-resistant, IN Q148H/G140S) of 3.39 ± 2.15 µM and an EC50 ([7]; Human immunodeficiency virus 1, read-out: Mean EC50 ± SD, Saquinavir-resistant, PR G48V/L90M) of 1 ± 0.34 µM. The EC50 ([7]; Human immunodeficiency virus 1, read-out: Mean EC50 ± SD, Tenofovir-resistant, RT K65R) was 4.29 ± 0.64 µM, the mean synergy volume ([8]; in combination with amprenavir) was 101 ± 61 μM^2% and the mean synergy volume ([8]; in combination with dolutegravir) was 95.7 ± 44.3 μM^2%. It also gave a mean synergy volume ([8]; in combination with enfuviritide) of 80.8 ± 32.9 μM^2%, a mean synergy volume ([8]; in combination with lopinavir) of 108 ± 64.5 μM^2% and a mean synergy volume ([8]; in combination with nelfinavir) of 498 ± 288 μM^2%. The mean synergy volume ([8]; in combination with ritonavir) was 282 ± 111 μM^2% and the CC50 (in vitro) was greater than 231 µM.
